# Results: ChEMBL document CHEMBL1152259, “Synthesis of new sulfonate and phosphonate derivatives for cation-independent mannose 6-phosphate receptor targeting” (Bioorg Med Chem Lett, 2008)
# Columns and labels:
# [1] = biological target: Insulin-like growth factor 2 receptor ([…], cation-independent mannose-6-phosphate receptor, CI-MPR; hIGF-IIR) (Homo sapiens, UniProt P11717); test: Binding affinity to CI-M6PR
# Summary of the method: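 Competitive displacement ELISA: biotinylated CI-M6PR bound to pentamannose 6-phosphate adsorbed on microtiter wells, challenged with increasing analog concentrations. Remaining bound receptor detected with streptavidin/peroxidase and o-phenylenediamine substrate by optical density. IC50 taken from dose-inhibition curves. Mean of triplicates from one experiment, confirmed in two further experiments.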
# Serum = test: Stability in human serum after 2 days; type: ADME, cell-free; conditions: 48 h
# Summary of the method: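 Analogs incubated 2 days at 37 °C with 75% human serum or without serum. Residual capacity to inhibit biotinylated CI-M6PR binding to plate-adsorbed pentamannose 6-phosphate was then assayed. Result expressed relative to day-0 controls with or without serum, set as 100%. Mean ± standard deviations of triplicates, confirmed in two further experiments.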
# [2] = Cytotoxicity against human fibroblast up to 100 uM after 4 days by MTT assay; type: cell-based; conditions: 96 h
# Summary of the method: (§1)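 Human fibroblasts, MCF7 and MDA-MB-231 cells exposed in culture medium for 4 days to increasing concentrations up to 100 µM, with untreated controls. Proliferation read by MTT assay. Triplicates from one experiment, confirmed in two further experiments.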
# MCF7 = test: Cytotoxicity against human MCF7 cells up to 100 uM by MTT assay; type: cell-based; summary of the method: as §1
# MDA-MB-231 = test: Cytotoxicity against human MDA-MB-231 cells up to 100 uM by MTT assay; type: cell-based; summary of the method: as §1
# Chain of UniProt P11717 (P11717 whole entry, looked up): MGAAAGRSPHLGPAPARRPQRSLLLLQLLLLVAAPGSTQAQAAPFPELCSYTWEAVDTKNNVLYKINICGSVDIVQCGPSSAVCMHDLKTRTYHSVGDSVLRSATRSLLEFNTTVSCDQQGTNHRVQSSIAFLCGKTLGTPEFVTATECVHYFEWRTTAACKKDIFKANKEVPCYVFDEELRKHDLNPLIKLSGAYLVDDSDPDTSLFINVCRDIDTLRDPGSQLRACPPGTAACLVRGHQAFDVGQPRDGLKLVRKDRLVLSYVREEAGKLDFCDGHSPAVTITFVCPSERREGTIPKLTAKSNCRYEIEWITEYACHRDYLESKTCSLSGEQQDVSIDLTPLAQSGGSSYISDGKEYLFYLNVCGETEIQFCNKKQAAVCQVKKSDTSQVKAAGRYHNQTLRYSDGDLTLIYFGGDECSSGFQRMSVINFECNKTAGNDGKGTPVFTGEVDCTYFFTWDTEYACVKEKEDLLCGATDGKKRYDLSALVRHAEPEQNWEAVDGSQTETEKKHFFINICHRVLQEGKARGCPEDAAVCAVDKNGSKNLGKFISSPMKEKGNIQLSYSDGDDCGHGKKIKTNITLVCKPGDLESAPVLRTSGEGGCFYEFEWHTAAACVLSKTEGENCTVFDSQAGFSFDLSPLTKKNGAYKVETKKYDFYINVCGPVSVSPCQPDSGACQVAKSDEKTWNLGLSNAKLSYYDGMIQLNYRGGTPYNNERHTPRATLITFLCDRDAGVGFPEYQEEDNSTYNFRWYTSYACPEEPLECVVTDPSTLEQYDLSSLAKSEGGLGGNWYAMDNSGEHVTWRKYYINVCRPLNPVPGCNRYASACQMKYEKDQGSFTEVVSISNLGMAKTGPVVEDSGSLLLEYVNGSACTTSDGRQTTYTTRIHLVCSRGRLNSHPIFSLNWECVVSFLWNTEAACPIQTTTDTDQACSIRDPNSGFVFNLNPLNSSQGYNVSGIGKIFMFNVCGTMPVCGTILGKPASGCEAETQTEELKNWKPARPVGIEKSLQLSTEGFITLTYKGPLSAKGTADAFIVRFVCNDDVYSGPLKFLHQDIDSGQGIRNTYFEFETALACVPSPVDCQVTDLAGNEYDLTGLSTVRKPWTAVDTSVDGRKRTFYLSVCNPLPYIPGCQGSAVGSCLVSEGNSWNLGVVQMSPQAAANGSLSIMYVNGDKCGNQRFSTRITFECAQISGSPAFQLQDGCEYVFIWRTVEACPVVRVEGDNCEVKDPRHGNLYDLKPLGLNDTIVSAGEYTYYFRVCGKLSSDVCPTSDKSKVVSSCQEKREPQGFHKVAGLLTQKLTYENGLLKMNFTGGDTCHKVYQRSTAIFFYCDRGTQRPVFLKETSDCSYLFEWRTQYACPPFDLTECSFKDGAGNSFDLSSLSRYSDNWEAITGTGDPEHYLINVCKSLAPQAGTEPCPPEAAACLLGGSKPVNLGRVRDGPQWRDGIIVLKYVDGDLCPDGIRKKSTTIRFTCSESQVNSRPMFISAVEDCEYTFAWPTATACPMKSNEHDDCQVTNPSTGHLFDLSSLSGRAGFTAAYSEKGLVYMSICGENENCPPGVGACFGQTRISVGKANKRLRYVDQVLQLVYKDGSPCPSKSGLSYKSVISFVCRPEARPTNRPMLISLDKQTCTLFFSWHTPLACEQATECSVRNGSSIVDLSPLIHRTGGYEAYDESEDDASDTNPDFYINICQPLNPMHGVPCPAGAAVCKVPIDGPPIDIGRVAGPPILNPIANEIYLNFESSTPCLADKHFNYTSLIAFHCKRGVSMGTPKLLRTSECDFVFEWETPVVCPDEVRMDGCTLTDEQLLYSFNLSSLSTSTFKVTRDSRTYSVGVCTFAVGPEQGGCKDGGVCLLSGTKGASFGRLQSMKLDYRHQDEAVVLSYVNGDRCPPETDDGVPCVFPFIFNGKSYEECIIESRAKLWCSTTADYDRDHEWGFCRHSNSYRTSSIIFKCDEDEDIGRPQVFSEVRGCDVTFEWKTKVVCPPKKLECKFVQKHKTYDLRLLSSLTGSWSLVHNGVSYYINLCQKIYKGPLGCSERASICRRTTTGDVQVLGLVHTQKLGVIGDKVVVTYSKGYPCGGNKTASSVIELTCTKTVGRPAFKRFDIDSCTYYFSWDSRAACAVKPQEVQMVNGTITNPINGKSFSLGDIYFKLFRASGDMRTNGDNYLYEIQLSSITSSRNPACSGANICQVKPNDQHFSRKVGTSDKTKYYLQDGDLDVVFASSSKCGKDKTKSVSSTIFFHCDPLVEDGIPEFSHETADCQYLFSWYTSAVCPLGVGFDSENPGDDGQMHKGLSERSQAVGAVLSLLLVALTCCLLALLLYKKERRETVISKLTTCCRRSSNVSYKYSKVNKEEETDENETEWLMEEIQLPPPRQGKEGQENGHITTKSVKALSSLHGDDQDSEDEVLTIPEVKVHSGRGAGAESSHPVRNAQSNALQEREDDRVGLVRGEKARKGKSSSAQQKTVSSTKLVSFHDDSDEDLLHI
IC50 [1] [µM],Stability (Serum),SMILES,Activity [2],Activity (MCF7),Activity (MDA-MB-231)
23,,O=P(O)(O)OC[C@H]1OC(O)[C@@H](O)[C@@H](O)[C@@H]1O (stereo partly specified),,,
150,Stable,CO[C@H]1O[C@H](CCS(=O)(=O)[O-])[C@@H](O)[C@H](O)[C@@H]1O.[Na+],Not Active,Not Active,Not Active
71,Stable,CO[C@H]1O[C@H](/C=C/S(=O)(=O)[O-])[C@@H](O)[C@H](O)[C@@H]1O.[Na+],Not Active,Not Active,Not Active

SMILES,IC50 [1] [µM],Stability (Serum),Activity [2],Activity (MCF7),Activity (MDA-MB-231)
CO[C@H]1O[C@H](/C=C/P(=O)([O-])[O-])[C@@H](O)[C@H](O)[C@@H]1O.[Na+].[Na+],22,Stable,Not Active,Not Active,Not Active
